For eleven compounds, Activity and MIC results are on record in ChEMBL document CHEMBL4004811, “Enantiodivergence in the Biosynthesis of Bromotyrosine Alkaloids from Sponges?” (2017).

Common to all, as to assay type: functional
Assay [1] concerns Staphylococcus aureus. Briefly: Antimicrobial activity against methicillin-sensitive Staphylococcus aureus ATCC 29213 after 18 hrs by MTT dye based TLC assay. A digest of the protocol: (§1)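 Overlay TLC bioautography: compounds applied on TLC plates and overlaid with the bacterial culture. Activity is reported as the minimum inhibitory quantity (MIQ), in μg of compound.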
In general terms: Tetrazolium assays rely on reduction of a dye to a coloured formazan, in cell work by metabolically active cells.

The test system of assay [2] is Staphylococcus aureus. Briefly: Antimicrobial activity against methicillin-resistant Staphylococcus aureus ATCC BAA1026 after 18 hrs by MTT dye based TLC assay. A digest of the protocol: (§2)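 Overlay TLC bioautography: samples applied to TLC plates and overlaid with the bacterial culture. The panel covered three S. aureus strains and one E. coli strain. Activity is read as minimum inhibitory quantity (MIQ, μg per spot).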

For assay [3], the system named is Staphylococcus aureus. Briefly: Antimicrobial activity against multidrug-resistant Staphylococcus aureus after 18 hrs by MTT dye based TLC assay. The gist of the method:
as §2

In another assay the test system is Escherichia coli. Briefly: Antimicrobial activity against Escherichia coli ATCC 25922 after 18 hrs by MTT dye based TLC assay. The gist of the method: as §1

Active and inactive are the calls of the source. The rule behind the calls is not given here.

As to `COC1=C(Br)[C@@H](O)[C@]2(C=C1Br)CC(C(=O)NCCCC(=O)O)=NO2`, the result in the assay with Staphylococcus aureus [1], in the assay on Staphylococcus aureus [2] and with Staphylococcus aureus [3] was Active. For the same compound, the outcome with Escherichia coli was inactive.
`COC1=C(Br)[C@@H](O)[C@]2(C=C1Br)CC(C(=O)NCCc1ccc(O)c(Br)c1)=NO2`: in the assay with Staphylococcus aureus [1], the MIC was 0.31 µg. Besides, the outcome in the assay on Staphylococcus aureus [2] and in the assay on Staphylococcus aureus [3] was Active. Further, the outcome in the assay on Escherichia coli was inactive.
For `COC1=C(Br)[C@@H](O)[C@]2(C=C1Br)CC(C(=O)NCCCOc1c(Br)cc(CCN)cc1Br)=NO2`, the result with Staphylococcus aureus [1], in the assay on Staphylococcus aureus [2] and in the assay with Staphylococcus aureus [3] was Active. Further, the outcome in the assay with Escherichia coli was inactive.
Consider `CN[C@H](CC(C)C)C(=O)N[C@H]1C(=O)N[C@@H](CC(N)=O)C(=O)N[C@H]2C(=O)N[C@H]3C(=O)N[C@H](C(=O)N[C@H](C(=O)O)c4cc(O)cc(O)c4-c4cc3ccc4O)[C@H](O)c3ccc(c(Cl)c3)Oc3cc2cc(c3O[C@@H]2O[C@H](CO)[C@@H](O)[C@H](O)[C@H]2O[C@H]2C[C@](C)(N)[C@H](O)[C@H](C)O2)Oc2ccc(cc2Cl)[C@H]1O` [VANCOMYCIN], for which the MIC against Staphylococcus aureus [2] and in the assay with Staphylococcus aureus [3] was 0.63 µg throughout.
As to `CNCCCOc1c(Br)cc(CCNC(=O)/C(Cc2ccc(OC)c(Br)c2)=N/O)cc1Br`, the result in the assay on Staphylococcus aureus [1], with Staphylococcus aureus [2] and with Staphylococcus aureus [3] was Active. The outcome in the assay on Escherichia coli was inactive.
`COC1=C(Br)[C@@H](O)[C@]2(C=C1Br)CC(C(N)=O)=NO2`: the result with Staphylococcus aureus [1], in the assay on Staphylococcus aureus [2] and with Staphylococcus aureus [3] was Active. Moreover, the result with Escherichia coli was inactive.
`COC1=C(Br)[C@@H](O)[C@]2(C=C1Br)CC(C(=O)NCCc1cc(Br)c(O)c(Br)c1)=NO2` yielded an MIC against Staphylococcus aureus [1] of 0.31 µg. The outcome in the assay on Staphylococcus aureus [2] and in the assay on Staphylococcus aureus [3] was Active. Further, the result in the assay on Escherichia coli was inactive.
With `COc1ccc(C/C(=N\O)C(=O)NCCc2cc(Br)c(OCCCN(C)C)c(Br)c2)cc1Br`, the result with Staphylococcus aureus [1], with Staphylococcus aureus [2] and in the assay with Staphylococcus aureus [3] was Active. Moreover, the outcome in the assay with Escherichia coli was inactive.
Take `COC1=C(Br)[C@@H](O)[C@]2(C=C1Br)CC(C(=O)NCCCOc1c(Br)cc(CC(N)C(=O)O)cc1Br)=NO2` (some centres not stated): the outcome in the assay with Staphylococcus aureus [1], with Staphylococcus aureus [2] and in the assay on Staphylococcus aureus [3] was Active. Moreover, in the assay on Escherichia coli, the outcome was inactive.
Take `CCOC1(CCCNC(=O)C2=NO[C@@]3(C=C(Br)C(OC)=C(Br)[C@H]3O)C2)N=C(N)NC1=O` (mixture of isomers): the result in the assay with Staphylococcus aureus [1], with Staphylococcus aureus [2] and in the assay with Staphylococcus aureus [3] was Active. For the same compound, in the assay on Escherichia coli, the result was inactive.
In the case of `COC1=C(Br)[C@@H](O)[C@]2(C=C1Br)CC(C(=O)NCCCOc1c(Br)cc(C/C(=N\O)C(=O)NCCc3cnc(N)[nH]3)cc1Br)=NO2`, the result in the assay on Staphylococcus aureus [1], in the assay on Staphylococcus aureus [2] and with Staphylococcus aureus [3] was Active. The outcome in the assay on Escherichia coli was inactive.
